Consider two molecules from ChEMBL document CHEMBL4400523, “Synthesis of novel pyrido[1,2-c]pyrimidine derivatives with rigidized tryptamine moiety as potential SSRI and 5-HT1A receptor ligands” (Eur J Med Chem, 2019).

Series [1] has as its system Mus musculus. Kind of series: Induction of hypothermia in CD-1 mouse assessed as change in body temperature at 5 mg/kg, ip measured after 120 mins by thermometric method. The series is classed as functional, organism-based. A digest of the protocol: (§1)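 Male CD-1 mice (23–40 g), 6–8 per dose, given compound ip in 10% aqueous DMSO (10 mL/kg). Rectal temperature was read by thermometer 30, 60, 90 and 120 min after dosing. Results are expressed as change from basal temperature at experiment start. Analysis by Dunnett's test.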

For series [2], the target named is D(2) dopamine receptor (Homo sapiens, UniProt P14416). Nature of the series: Displacement of [3H]-raclopride from recombinant human D2 receptor expressed in HEK293 cells measured after 1 hr by microbeta scintillation counting analysis. The series is classed as cell-based. (In general: In a radioligand displacement assay an active substance lowers the binding of a labelled ligand.)
Chain of D(2) dopamine receptor (P14416 whole entry): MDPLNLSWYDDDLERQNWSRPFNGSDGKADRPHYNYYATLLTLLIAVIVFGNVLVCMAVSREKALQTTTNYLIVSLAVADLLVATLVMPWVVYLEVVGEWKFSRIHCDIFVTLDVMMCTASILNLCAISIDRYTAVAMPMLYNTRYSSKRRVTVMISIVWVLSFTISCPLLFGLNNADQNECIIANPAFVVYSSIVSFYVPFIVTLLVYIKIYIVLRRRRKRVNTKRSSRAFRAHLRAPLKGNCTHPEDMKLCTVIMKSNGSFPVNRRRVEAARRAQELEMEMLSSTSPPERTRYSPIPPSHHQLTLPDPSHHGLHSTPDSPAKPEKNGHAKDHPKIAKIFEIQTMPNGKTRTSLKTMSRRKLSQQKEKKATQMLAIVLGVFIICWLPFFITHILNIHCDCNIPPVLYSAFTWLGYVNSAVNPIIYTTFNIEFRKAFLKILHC

Series [3] can be described thus: Half life in human liver microsomes at 1 uM by LC-MS analysis. The series is classed as ADME, Microsome. In a few lines: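 Compound at 1 μM incubated at 37 °C with 1 mg/mL pooled human liver microsomes and 100 μM NADPH in 0.1 M potassium phosphate pH 7.4, after 5-min preincubation. Samples taken at 0, 5, 10, 15, 30 min and quenched in ice-cold acetonitrile with buspirone internal standard. No-NADPH controls were run. Parent measured by LC-ESI(+)-MS of [M+H+]; half-life reported.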
Background: Liver microsomes are a subcellular fraction often used to study metabolism.

The target in series [4] is 5-hydroxytryptamine receptor 7 (Homo sapiens, UniProt P34969). Kind of series: Displacement of [3H]-5-CT from recombinant human 5HT7 receptor expressed in HEK293 cells measured after 1 hr by microbeta scintillation counting analysis. The series is classed as cell-based.
Chain of 5-hydroxytryptamine receptor 7 (P34969 whole entry): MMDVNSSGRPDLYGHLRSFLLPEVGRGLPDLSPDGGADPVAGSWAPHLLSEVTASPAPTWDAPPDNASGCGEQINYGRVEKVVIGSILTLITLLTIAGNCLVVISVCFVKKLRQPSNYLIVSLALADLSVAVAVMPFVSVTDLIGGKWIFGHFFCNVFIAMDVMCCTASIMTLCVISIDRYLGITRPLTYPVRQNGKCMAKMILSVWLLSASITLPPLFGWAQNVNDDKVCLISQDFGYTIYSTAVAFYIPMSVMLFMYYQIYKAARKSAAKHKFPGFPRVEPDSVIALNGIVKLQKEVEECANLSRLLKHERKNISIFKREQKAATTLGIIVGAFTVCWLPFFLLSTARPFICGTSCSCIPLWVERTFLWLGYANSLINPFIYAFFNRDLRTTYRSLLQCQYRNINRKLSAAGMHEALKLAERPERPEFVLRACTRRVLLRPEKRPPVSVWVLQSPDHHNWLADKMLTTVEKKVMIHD
In series [5] the target is Sodium-dependent serotonin transporter (Rattus norvegicus, UniProt P31652). Kind of series: Displacement of [3H]-citalopram from SERT in rat cortex tissue measured after 60 mins by microbeta scintillation counting analysis. A digest of the protocol:
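Rat cortex tissue suspension with 1.0 nM [3H]-citalopram in 50 mM Tris pH 7.7, 150 mM NaCl, 5 mM KCl. Incubated 60 min at 24 °C, in duplicate. GF/B filtration, scintillation counting. One-site fit, Ki via Cheng–Prusoff with in-house Kd.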

The target of series [6] is 5-hydroxytryptamine receptor 2A (Homo sapiens, UniProt P28223). Nature of the series: Displacement of [3H]-ketanserin from recombinant human 5HT2A receptor expressed in HEK293 cells measured after 1.5 hrs by microbeta scintillation counting analysis. The series is classed as cell-based.
Chain of 5-hydroxytryptamine receptor 2A (P28223 whole entry): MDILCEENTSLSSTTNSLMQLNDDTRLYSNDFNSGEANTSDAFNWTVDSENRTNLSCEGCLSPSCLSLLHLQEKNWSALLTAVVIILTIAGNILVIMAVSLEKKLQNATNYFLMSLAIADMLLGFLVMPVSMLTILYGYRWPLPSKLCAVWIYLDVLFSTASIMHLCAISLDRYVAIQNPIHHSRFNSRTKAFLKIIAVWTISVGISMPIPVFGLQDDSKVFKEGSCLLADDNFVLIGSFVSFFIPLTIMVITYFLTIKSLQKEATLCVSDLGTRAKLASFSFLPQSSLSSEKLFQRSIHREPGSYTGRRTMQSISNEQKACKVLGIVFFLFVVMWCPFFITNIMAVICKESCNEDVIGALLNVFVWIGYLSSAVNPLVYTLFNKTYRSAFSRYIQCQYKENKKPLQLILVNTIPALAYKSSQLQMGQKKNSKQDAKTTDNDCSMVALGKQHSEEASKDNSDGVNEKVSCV
The subject of series [7] is Mus musculus. Kind of series: Induction of hypothermia in CD-1 mouse assessed as change in body temperature at 17.5 mg/kg, ip measured after 60 mins by thermometric method (reference value: 0.1 deg C). The series is classed as functional, organism-based. In a few lines: as §1
Series [8] has as its system Mus musculus. Kind of series: Induction of hypothermia in CD-1 mouse assessed as change in body temperature at 5 mg/kg, ip measured after 60 mins by thermometric method. The series is classed as functional, organism-based. A digest of the protocol:
as §1

Series [9] relates to Mus musculus. Kind of series: Induction of hypothermia in CD-1 mouse assessed as change in body temperature at 17.5 mg/kg, ip measured after 30 mins by thermometric method (Rvb <= 0.4 deg C). The series is classed as functional, organism-based. In a few lines:
as §1

Series [10] concerns Mus musculus. Nature of the series: Induction of hypothermia in CD-1 mouse assessed as change in body temperature at 15 mg/kg, ip measured after 30 mins by thermometric method (Rvb <= 0.4 deg C). The series is classed as functional, organism-based. A digest of the protocol:
as §1

For series [11], the system named is Mus musculus. Kind of series: Induction of hypothermia in CD-1 mouse assessed as change in body temperature at 15 mg/kg, ip measured after 90 mins by thermometric method (reference value: -0.1 to 0.1 deg C). The series is classed as functional, organism-based. A digest of the protocol:
as §1

The subject of series [12] is Mus musculus. Kind of series: Induction of hypothermia in CD-1 mouse assessed as change in body temperature at 5 mg/kg, ip measured after 30 mins by thermometric method. The series is classed as functional, organism-based. In a few lines: as §1
Series [13] addresses T1, 5-hydroxytryptamine receptor 1A (Homo sapiens, UniProt P08908).
T1 sequence (P08908 whole entry): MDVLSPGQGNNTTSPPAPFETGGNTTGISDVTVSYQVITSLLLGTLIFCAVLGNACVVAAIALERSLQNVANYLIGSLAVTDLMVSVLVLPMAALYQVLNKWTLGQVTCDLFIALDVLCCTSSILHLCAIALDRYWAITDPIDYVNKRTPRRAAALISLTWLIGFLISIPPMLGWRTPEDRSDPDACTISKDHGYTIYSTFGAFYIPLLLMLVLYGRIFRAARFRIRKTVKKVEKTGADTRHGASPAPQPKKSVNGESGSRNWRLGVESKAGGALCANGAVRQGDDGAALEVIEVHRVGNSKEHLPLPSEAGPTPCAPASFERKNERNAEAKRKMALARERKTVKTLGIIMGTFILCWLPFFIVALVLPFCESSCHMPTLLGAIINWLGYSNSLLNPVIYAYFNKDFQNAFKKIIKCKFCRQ
Nature of the series: Displacement of [3H]-8-OH-DPAT from recombinant human 5HT1A receptor expressed in CHO cell membranes measured after 60 mins by microbeta scintillation counting analysis.

The subject of series [14] is Mus musculus. Nature of the series: Induction of hypothermia in CD-1 mouse assessed as change in body temperature at 15 mg/kg, ip measured after 60 mins by thermometric method (reference value: 0.1 deg C). The series is classed as functional, organism-based. In a few lines:
as §1

Series [15] relates to Mus musculus. Kind of series: Induction of hypothermia in CD-1 mouse assessed as change in body temperature at 20 mg/kg, ip measured after 120 mins by thermometric method. The series is classed as functional, organism-based. In a few lines: as §1
Series [16] concerns the target 5-hydroxytryptamine receptor 6 (Homo sapiens, UniProt P50406). Nature of the series: Displacement of [3H]-LSD from recombinant human 5HT6 receptor expressed in HEK293 cells measured after 1 hr by microbeta scintillation counting analysis. The series is classed as cell-based.
The subject of series [17] is Mus musculus. Kind of series: Induction of hypothermia in CD-1 mouse assessed as change in body temperature at 17.5 mg/kg, ip measured after 90 mins by thermometric method (reference value: -0.1 to 0.1 deg C). The series is classed as functional, organism-based. A digest of the protocol: as §1
For series [18], the system named is Mus musculus. Kind of series: Induction of hypothermia in CD-1 mouse assessed as change in body temperature at 20 mg/kg, ip measured after 90 mins by thermometric method. The series is classed as functional, organism-based. In a few lines: as §1
Series [19] deals with Mus musculus. Kind of series: Induction of hypothermia in CD-1 mouse assessed as change in body temperature at 5 mg/kg, ip measured after 90 mins by thermometric method. The series is classed as functional, organism-based. In a few lines: as §1
For series [20], the system named is Mus musculus. Kind of series: Induction of hypothermia in CD-1 mouse assessed as change in body temperature at 20 mg/kg, ip measured after 60 mins by thermometric method. The series is classed as functional, organism-based. In a few lines: as §1
For series [21], the system named is Mus musculus. Kind of series: Induction of hypothermia in CD-1 mouse assessed as change in body temperature at 20 mg/kg, ip measured after 30 mins by thermometric method. The series is classed as functional, organism-based. In a few lines: as §1
Series [22] relates to Mus musculus. Kind of series: Induction of hypothermia in CD-1 mouse assessed as change in body temperature at 15 mg/kg, ip measured after 120 mins by thermometric method (reference value: -0.1 to 0.1 deg C). The series is classed as functional, organism-based. A digest of the protocol:
as §1

Series [23] relates to Mus musculus. Kind of series: Induction of hypothermia in CD-1 mouse assessed as change in body temperature at 17.5 mg/kg, ip measured after 120 mins by thermometric method (reference value: -0.1 to 0.1 deg C). The series is classed as functional, organism-based. A digest of the protocol:
as §1

Series [24] concerns Mus musculus. Nature of the series: Antidepressant-like activity in CD-1 mouse assessed as decrease in immobility time at 20 mg/kg, ip measured after 30 mins by forced swim test. The series is classed as functional, organism-based. A digest of the protocol:
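Male CD-1 mice (23–40 g), 6–8 per dose, given test agent ip in 10% aqueous DMSO (10 mL/kg) 30 min before test. Mice were placed singly in glass cylinders (25 cm high, 10 cm diameter) holding 20 cm water at 23 °C for 6 min. Immobility (passive floating) was timed over the last 4 min after a 2-min adaptation. Analysis by Dunnett's test.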

For series [25], the system named is Mus musculus. Nature of the series: Induction of hypothermia in CD-1 mouse assessed as change in body temperature at 20 mg/kg, ip measured after 60 mins in presence of WAY100635 by thermometric method. The series is classed as functional, organism-based.
The test system of series [26] is Mus musculus. Kind of series: Induction of hypothermia in CD-1 mouse assessed as change in body temperature at 20 mg/kg, ip measured after 30 mins in presence of WAY100635 by thermometric method. The series is classed as functional, organism-based.

Molecules are shown by their SMILES. Calls of active or inactive are those of the source.

Chain of Sodium-dependent serotonin transporter (P31652 whole entry): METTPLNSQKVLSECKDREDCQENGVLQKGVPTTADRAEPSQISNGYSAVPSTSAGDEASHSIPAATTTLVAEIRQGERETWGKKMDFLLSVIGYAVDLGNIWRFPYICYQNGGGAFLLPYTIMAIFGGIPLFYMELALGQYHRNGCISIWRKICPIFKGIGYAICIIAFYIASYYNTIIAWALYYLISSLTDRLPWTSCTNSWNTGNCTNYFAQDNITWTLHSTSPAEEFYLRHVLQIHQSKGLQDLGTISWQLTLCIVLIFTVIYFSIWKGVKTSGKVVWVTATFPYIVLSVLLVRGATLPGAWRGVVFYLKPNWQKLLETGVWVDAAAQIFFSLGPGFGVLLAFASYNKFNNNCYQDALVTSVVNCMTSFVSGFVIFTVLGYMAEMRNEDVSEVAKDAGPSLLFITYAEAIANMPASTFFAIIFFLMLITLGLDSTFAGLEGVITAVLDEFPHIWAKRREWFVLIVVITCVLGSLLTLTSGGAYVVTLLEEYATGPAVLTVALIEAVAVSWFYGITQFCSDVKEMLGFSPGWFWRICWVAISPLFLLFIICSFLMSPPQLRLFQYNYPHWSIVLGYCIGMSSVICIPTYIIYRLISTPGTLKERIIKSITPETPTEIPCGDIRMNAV
Chain of 5-hydroxytryptamine receptor 6 (P50406 whole entry): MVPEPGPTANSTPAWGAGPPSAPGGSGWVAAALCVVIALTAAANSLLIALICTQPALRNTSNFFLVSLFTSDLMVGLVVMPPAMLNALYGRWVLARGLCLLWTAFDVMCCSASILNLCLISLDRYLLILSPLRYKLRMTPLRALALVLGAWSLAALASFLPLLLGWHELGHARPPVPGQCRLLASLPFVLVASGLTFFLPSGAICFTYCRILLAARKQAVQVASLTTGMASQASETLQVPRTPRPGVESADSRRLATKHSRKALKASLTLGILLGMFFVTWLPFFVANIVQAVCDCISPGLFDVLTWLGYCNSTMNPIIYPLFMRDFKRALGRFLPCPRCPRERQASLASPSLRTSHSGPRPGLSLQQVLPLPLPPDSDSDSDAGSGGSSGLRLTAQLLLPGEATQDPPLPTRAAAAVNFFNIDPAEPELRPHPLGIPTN

What is called Ki is a dissociation constant, usually derived from enzyme kinetics or from competition with a known ligand. By half-life is commonly meant the time needed for the level to fall by half in the phase considered. Low readings indicate fast loss, high ones slow loss. For the molecule `COc1ccc(-c2c(=O)n(CCCCN3CCCC(c4c[nH]c5ccc(OC)cc45)C3)c(=O)n3ccccc23)cc1` (stereo unspecified), the deltaT in series [1] is -0.2 °C; in series [7], -0.2 °C; in series [8], 0.2 °C; in series [9] it was -0.6 °C; in series [10] it was -0.5 °C; in series [11] it was 0.3 °C. Moreover, the deltaT in series [12] was -0.2 °C; in series [14] it was 0.2 °C; in series [15] it was 0 °C; in series [17], -0.1 °C; in [18], 0.1 °C; in series [19], 0.2 °C. Also, the deltaT is -1 °C in series [20], -2.4 °C in series [21], 0.2 °C in series [22] and 0.1 °C in [23]. Further, the Ki turned out to be 11200 nM in series [2]; 958 nM in [4]; 86 nM in series [5]; 314 nM in series [6]; 62 nM in series [13]; 690 nM in series [16]. Besides, in series [3], the half-life at 1 µM worked out at 3.31 min.
On to `O=c1c(-c2ccccc2)c2ccccn2c(=O)n1CCCCN1CCCC(c2c[nH]c3ccccc23)C1` (stereo unspecified), for which the deltaT was -0.8 °C in series [1]; -0.4 °C in series [8]; -0.1 °C in [12]; 0.1 °C in series [25]; 0 °C in [26]; 0.2 °C in series [15]. The deltaT in series [18] is 0.1 °C; in [19], -0.5 °C; in [20], -0.3 °C; in series [21], -0.9 °C. Besides, the Ki in series [2] stood at 17700 nM; in series [4], 1110 nM; in series [5], 68 nM; in [6], 433 nM; in series [13], 22 nM; in series [16], 435 nM. In series [3], this molecule registered a half-life at 1 µM of 6.12 min. The result in series [24] was inactive.
